In brackets after ≈: the same amount, converted by molar mass. Bounds are passed on as bounds.

Our source for the MIC values is ChEMBL document CHEMBL4610084, “Antibacterial and ATP Synthesis Modulating Compounds from Salvia tingitana” (2020).

Common to all, as to format: functional
In test [1] the test system is Staphylococcus aureus. The experiment in a line: Antibacterial activity against Methicillin-resistant Staphylococcus aureus MB18 after 24 hrs by microdilution assay. Conditions: MB18, 24 h. The method in brief:
(§1)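 Broth microdilution MIC, run as in an earlier cited report. Strains are clinical isolates identified by standard methods and MALDI-TOF; E. faecalis MB19 and MB51 are Ligurian seawater isolates. Highest concentration tested was 128 μg/mL. MICs are given in μg/mL and μM, with oxacillin and vancomycin as reference antibiotics.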
(In general: Dilution methods test growth across graded concentrations, often in twofold steps.)

For test [2], the system named is Staphylococcus aureus. The experiment in a line: Antibacterial activity against Methicillin-resistant Staphylococcus aureus MB188 after 24 hrs by microdilution assay. Particulars: MB188, 24 h. The essentials: as §1
Test [3] relates to Staphylococcus epidermidis. Nature of the test: Antibacterial activity against Methicillin-resistant Staphylococcus epidermidis MB165 after 24 hrs by microdilution assay. Particulars: MB165, 24 h. The method in brief:
as §1

Test [4] relates to Staphylococcus epidermidis. Nature of the test: Antibacterial activity against Methicillin-resistant Staphylococcus epidermidis MB169 after 24 hrs by microdilution assay. Conditions: MB169, 24 h. The essentials: as §1
For test [5], the system named is Staphylococcus saprophyticus. The experiment in a line: Antibacterial activity against Staphylococcus saprophyticus MB41 after 24 hrs by microdilution assay. Particulars: MB41, 24 h. The method in brief: (§2)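 Broth microdilution MIC against clinical or seawater-isolated strains (identified by standard procedures and MALDI-TOF), with compound solutions and testing as in earlier work. MIC reported in μg/mL and μM.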

The subject of another test is Staphylococcus capitis. The experiment in a line: Antibacterial activity against Methicillin-resistant Staphylococcus capitis MB71 after 24 hrs by microdilution assay. Conditions: MB71, 24 h. The method in brief:
as §1

Another test relates to Staphylococcus warneri. Nature of the test: Antibacterial activity against Methicillin-resistant Staphylococcus warneri MB74 after 24 hrs by microdilution assay. Particulars: MB74, 24 h. The essentials:
as §1

A further test deals with Staphylococcus simulans. The experiment in a line: Antibacterial activity against Staphylococcus simulans MB94 after 24 hrs by microdilution assay. Conditions: MB94, 24 h. The essentials:
as §2

Test [6] deals with Staphylococcus lugdunensis. Nature of the test: Antibacterial activity against Staphylococcus lugdunensis MB96 after 24 hrs by microdilution assay. Conditions: MB96, 24 h. The method in brief: as §2
In test [7] the test system is Staphylococcus haemolyticus. The experiment in a line: Antibacterial activity against Methicillin-resistant Staphylococcus haemolyticus MB115 after 24 hrs by microdilution assay. Conditions: MB115, 24 h. The method in brief: as §1
The next test deals with Staphylococcus hominis. Nature of the test: Antibacterial activity against Methicillin-resistant Staphylococcus hominis MB124 after 24 hrs by microdilution assay. Particulars: MB124, 24 h. The essentials:
as §1

Test [8] deals with Enterococcus faecalis. The experiment in a line: Antibacterial activity against Vancomycin resistant Enterococcus faecalis MB1 after 24 hrs by microdilution assay. Particulars: MB1, 24 h. The essentials:
as §1

Test [9] has as its system Enterococcus faecalis. The experiment in a line: Antibacterial activity against Vancomycin resistant Enterococcus faecalis MB19 after 24 hrs by microdilution assay. Particulars: MB19, 24 h. The essentials: as §1
The subject of test [10] is Enterococcus faecalis. Nature of the test: Antibacterial activity against Vancomycin resistant Enterococcus faecalis MB51 after 24 hrs by microdilution assay. Particulars: MB51, 24 h. The essentials:
as §1

The subject of test [11] is Enterococcus faecalis. Nature of the test: Antibacterial activity against Enterococcus faecalis MB76 after 24 hrs by microdilution assay. Conditions: MB76, 24 h. The essentials:
as §1

For test [12], the system named is Enterococcus faecium. The experiment in a line: Antibacterial activity against Enterococcus faecium MB2 after 24 hrs by microdilution assay. Conditions: MB2, 24 h. The method in brief:
as §2

The subject of test [13] is Enterococcus faecium. Nature of the test: Antibacterial activity against Enterococcus faecium MB3 after 24 hrs by microdilution assay. Conditions: MB3, 24 h. The essentials: as §2
Test [14] relates to Enterococcus faecium. The experiment in a line: Antibacterial activity against Enterococcus faecium MB152 after 24 hrs by microdilution assay. Particulars: MB152, 24 h. The essentials: as §2
The test system of another test is Enterococcus avium. Nature of the test: Antibacterial activity against Enterococcus avium MB119 after 24 hrs by microdilution assay. Particulars: MB119, 24 h. The method in brief: as §2
The subject of test [15] is Enterococcus casseliflavus. The experiment in a line: Antibacterial activity against Vancomycin resistant Enterococcus casseliflavus MB159 after 24 hrs by microdilution assay. Particulars: MB159, 24 h. The essentials: as §1
The next test has as its system Enterococcus durans. Nature of the test: Antibacterial activity against Enterococcus durans MB113 after 24 hrs by microdilution assay. Particulars: MB113, 24 h. The method in brief:
as §2

In the next test the test system is Enterococcus gallinarum. The experiment in a line: Antibacterial activity against Vancomycin resistant Enterococcus gallinarum MB111 after 24 hrs by microdilution assay. Particulars: MB111, 24 h. The essentials: as §1

On to `COc1ccc(-c2cc(=O)c3c(OC)c(OC)c(OC)cc3o2)cc1OC` [SINENSETIN], for which the MIC in the test on Staphylococcus aureus [1] was greater than 128 µg/mL; with Staphylococcus aureus [2], 344 µM; in [3], greater than 128 µg/mL; in test [4], 344 µM; in [5], greater than 128 µg/mL; against Staphylococcus capitis, 344 µM (≈ 128 µg/mL). Further, the MIC in the test with Staphylococcus warneri was 344 µM (≈ 128 µg/mL); with Staphylococcus simulans, greater than 128 µg/mL; in test [6] it was greater than 128 µg/mL; in test [7], greater than 128 µg/mL; in the test with Staphylococcus hominis, 344 µM (≈ 128 µg/mL); against Enterococcus faecalis [8], 86 µM (≈ 32 µg/mL). Moreover, the MIC with Enterococcus faecalis [9] amounted to 344 µM (≈ 128 µg/mL); in the test on Enterococcus faecalis [10], 172 µM (≈ 64 µg/mL); in the test with Enterococcus faecalis [11], 344 µM (≈ 128 µg/mL); with Enterococcus faecium [12], 344 µM (≈ 128 µg/mL); against Enterococcus faecium [13], 344 µM (≈ 128 µg/mL); against Enterococcus faecium [14], 172 µM (≈ 64 µg/mL). In addition, the MIC in the test on Enterococcus avium was 344 µM (≈ 128 µg/mL); in test [15], 172 µM (≈ 64 µg/mL); with Enterococcus durans it was 344 µM; with Enterococcus gallinarum, 172 µM (≈ 64 µg/mL).

Regarding `COC(=O)[C@]1(C)CCC[C@@]2(C)[C@H]1[C@@H](O)C[C@@](C)(O)[C@@H]2CC/C(C)=C/[C@H](O)[C@H]1OC(=O)C=C1C`, the MIC against Staphylococcus aureus [1] was 276 µM; with Staphylococcus aureus [2], greater than 128 µg/mL; in [3], 276 µM; in [4], greater than 128 µg/mL; in test [5], greater than 128 µg/mL; with Staphylococcus capitis, 276 µM (≈ 128 µg/mL). Further, the MIC against Staphylococcus warneri is 138 µM (≈ 64.1 µg/mL); against Staphylococcus simulans, greater than 128 µg/mL; in test [6], greater than 128 µg/mL; in test [7], 276 µM; against Staphylococcus hominis, 138 µM (≈ 64.1 µg/mL); in the test on Enterococcus faecalis [8], 138 µM (≈ 64.1 µg/mL). In addition, the MIC against Enterococcus faecalis [9] was found to be 276 µM (≈ 128 µg/mL); against Enterococcus faecalis [10], 138 µM (≈ 64.1 µg/mL); against Enterococcus faecalis [11], 276 µM (≈ 128 µg/mL); in the test with Enterococcus faecium [12] it was 276 µM (≈ 128 µg/mL); against Enterococcus faecium [13], 276 µM (≈ 128 µg/mL); in the test with Enterococcus faecium [14], 138 µM (≈ 64.1 µg/mL). For the same molecule, the MIC was determined as 138 µM (≈ 64.1 µg/mL) against Enterococcus avium, 276 µM (≈ 128 µg/mL) in [15], 138 µM against Enterococcus durans and 276 µM (≈ 128 µg/mL) in the test on Enterococcus gallinarum.

In the case of `COC(=O)[C@]1(C)CCC[C@@]2(C)[C@H]1CC[C@@](C)(O)[C@@H]2CC/C(C)=C/C[C@H]1OC(=O)C=C1C`, the MIC in the test with Staphylococcus aureus [1] is greater than 128 µg/mL; in the test on Staphylococcus aureus [2], 296 µM; in [3] it was 296 µM; in [4] it was greater than 128 µg/mL; in test [5], 296 µM; against Staphylococcus capitis, 148 µM (≈ 64 µg/mL). The MIC in the test on Staphylococcus warneri is 148 µM (≈ 64 µg/mL); in the test with Staphylococcus simulans it was greater than 128 µg/mL; in test [6], 296 µM; in test [7], 296 µM; in the test with Staphylococcus hominis, 296 µM (≈ 128 µg/mL); in the test on Enterococcus faecalis [8], 74.1 µM (≈ 32.1 µg/mL). Further, the MIC with Enterococcus faecalis [9] was 148 µM (≈ 64 µg/mL); against Enterococcus faecalis [10], 296 µM (≈ 128 µg/mL); in the test on Enterococcus faecalis [11], 148 µM (≈ 64 µg/mL); against Enterococcus faecium [12], 296 µM (≈ 128 µg/mL); in the test with Enterococcus faecium [13], 148 µM (≈ 64 µg/mL); against Enterococcus faecium [14], 296 µM (≈ 128 µg/mL). Further, the MIC against Enterococcus avium turned out to be 296 µM (≈ 128 µg/mL); in [15], 296 µM (≈ 128 µg/mL); against Enterococcus durans, 296 µM; with Enterococcus gallinarum, 148 µM (≈ 64 µg/mL).

Regarding `CC1=CC(=O)OC1C/C=C(\C)CC[C@@H]1[C@@]2(C)CCC[C@@](C)(CO)[C@@H]2CC[C@@]1(C)O` (stereo partly drawn), the MIC was 317 µM against Staphylococcus aureus [1]; greater than 128 µg/mL with Staphylococcus aureus [2]; 317 µM in test [3]; greater than 128 µg/mL in test [4]; 317 µM in test [5]; 317 µM (≈ 128 µg/mL) in the test on Staphylococcus capitis. Also, the MIC against Staphylococcus warneri is 317 µM (≈ 128 µg/mL); with Staphylococcus simulans it was greater than 128 µg/mL; in [6], greater than 128 µg/mL; in [7], greater than 128 µg/mL; in the test with Staphylococcus hominis, 317 µM (≈ 128 µg/mL); against Enterococcus faecalis [8], 317 µM (≈ 128 µg/mL). Further, the MIC in the test with Enterococcus faecalis [9] worked out at 79.2 µM (≈ 32 µg/mL); in the test with Enterococcus faecalis [10] it was 158 µM (≈ 63.9 µg/mL); in the test with Enterococcus faecalis [11] it was 158 µM (≈ 63.9 µg/mL); with Enterococcus faecium [12], 317 µM (≈ 128 µg/mL); with Enterococcus faecium [13], 317 µM (≈ 128 µg/mL); in the test with Enterococcus faecium [14] it was 158 µM (≈ 63.9 µg/mL). The MIC in the test on Enterococcus avium is 158 µM (≈ 63.9 µg/mL); in test [15], 158 µM (≈ 63.9 µg/mL); in the test on Enterococcus durans it was greater than 128 µg/mL; with Enterococcus gallinarum, 158 µM (≈ 63.9 µg/mL).

In general, MIC refers to the lowest concentration found to suppress growth. Lower therefore signals a more susceptible organism.
